Screens as filed in PubChem.
MPTP block = mitochondrial permeability transition pore inhibitors, primary screen, biochemical, isolated mouse mitochondria, absorbance. Ca2+ swelling absorbance, 30 min. inhibition, % at 10 µM. actives 1.4% (n = 360,000);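 active = inhibition of 50% or more, scaled per plate between neutral and stimulator controls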
UBC13 polyUb = UBC13 polyubiquitin chain formation inhibitors, primary screen, biochemical, TR-FRET, uHTS. actives 0.47% (n = 330,000). inhibition, % at 20 µM; in the data active = inhibition above about 45%, passing the limit was not always enough; inconclusive = no clear call, values can overlap the other calls
Target sequence (P61088 whole entry, looked up): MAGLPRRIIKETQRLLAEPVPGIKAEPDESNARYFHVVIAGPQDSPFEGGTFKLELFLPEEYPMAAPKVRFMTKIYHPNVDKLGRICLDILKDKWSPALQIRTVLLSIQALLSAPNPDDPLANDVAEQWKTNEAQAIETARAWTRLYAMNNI
MIN6 prolif-1 = inducers of MIN6 beta-cell proliferation, primary screen, ATP luminescence, uHTS | MIN6 cells proliferation, ATPlite luminescence, 48 h; cells starved in 0.2% serum; 100% = growth in 10% serum | proliferation, % at 10 µM | actives 0.29% (n = 330,000);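 active = compounds whose signal lies at least 3.5 SD above the mean of all wells on their plate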
Apaf-1 inh = inhibitors of human Apaf-1 apoptosome, primary screen, biochemical, DEVD-Rh110 fluorescence, uHTS. Apoptotic protease-activating factor 1 (Homo sapiens), O14727. reconstituted apoptosome caspase-3 activity. inhibition, % at 20 µM. actives 0.71% (n = 330,000); active = inhibition of at least 40% at 20 µM
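detection = Rh110 fluorescence intensity | test system = biochemical Apaf-1 apoptosome reconstitution | also added = cytochrome c and DEVD-Rh110 substrate | schedule = 30 min plus 50 min, RT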
hiPSC survival = enhancers of single-cell hiPSC survival, primary screen, ATPlite luminescence. actives 0.044% (n = 360,000). survival enhancement, % at 20 µM. AID 602274, 2012. 100% = ROCK inhibitor wells, 0% = DMSO; in the data active = survival enhancement above about 18%;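 note: cells exposed to compounds for 16 hours before the ATP read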
Granule exo inh = LAMP-1 surface exposure blockers, TALL-104 cells – cell-based, flow cytometry, MLPCN library, primary screen. TALL-104 LAMP-1 surface exposure; cells stimulated with thapsigargin and PMA. inhibition, % at 10 µM. actives 0.66% (n = 360,000). AID 651702, 2012;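 active = inhibition above about 55%, limit read from the data; inconclusive = no clear call, values can overlap the other calls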
MIN6 prolif-2 = inducers of beta-cell proliferation in MIN6, confirmation, MIN6 cells, mouse | AID 463095, 2010 | ATPlite luminescence, 48 h; cells kept in 0.2% serum; scaled between 0.2% and 10% serum | shares compounds with MIN6 prolif-1 | 920 tested, under 10 active | proliferation increase, % at 50 µM;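 active = proliferation increase above 40% at any of the four tested concentrations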
Numbers stand for hits; 0 = inactive; ? = inconclusive; - = not tested or not shown. Hits are enriched below; roughly 3% of the tested compounds scored in any of these assays.

SMILES	MPTP block	UBC13 polyUb	MIN6 prolif-1	Apaf-1 inh	hiPSC survival	Granule exo inh	MIN6 prolif-2
Oc1ccc(Cl)cc1CNCc1ccc(Cl)cc1	0	0	0	0	0	0	-
CC(C)CN(C(=O)COC(=O)c1c2c(nc3ccccc13)CCC2)c1c(N)n(Cc2ccccc2)c(=O)[nH]c1=O	0	0	0	0	0	0	-
CCCCCOc1ccc(CSCCNC(=S)Nc2ccccc2)cc1	0	0	0	0	0	0	-
Cc1ccccc1NC(=O)CN1CCC(n2nnc3ccccc32)CC1	0	0	0	0	0	0	-
CCN(CC)CCNc1cccc2sc3ccccc3c(=O)c12	0	-	-	-	0	0	-
Cc1cc(=O)n2[nH]c(SCc3ccccc3)nc2n1	0	0	8.3	0	0	0	0
CCC(C)(C)n1nnnc1CN(Cc1cc2cc(OC)c(OC)cc2[nH]c1=O)C1CCCC1	0	0	7.2	0	0	0	0
CN(C)CCN(C(=O)c1ccc2c(c1)CCCC2)c1nc2c(F)cccc2s1	0	0	0	0	0	0	-
COc1ccccc1Nc1nc(C)nc2c1oc1ccccc12	0	0	10	0	0	0	0
Cc1ccc2c(n1)sc1c(-c3ccccc3)c(C#N)c(N)nc12	0	0	5.9	0	0	0	0
COc1ccc([N+](=O)[O-])cc1NC(=O)c1ccc(N2C(=O)CCC2=O)cc1	0	0	7.8	0	0	0	0
CC(C)n1ncc2c(C(=O)NCc3cccnc3)cc(C3CC3)nc21	0	0	11	0	0	0	0
CSc1cccc(NC(=S)NN(C)C)c1	0	0	0	0	0	0	-
Clc1ccc(-c2nnc(CNC3CC3)o2)cc1	0	0	9.5	0	0	0	0
CCOc1ccc(C(=O)Nc2ccc3c(c2)OCO3)cc1OCC	0	0	5.5	0	0	0	0
O=c1cc(-c2ccc(O)c(O)c2)oc2cc(O[C@@H]3O[C@H](CO)[C@@H](O)[C@H](O)[C@H]3O)cc(O)c12	0	0	0	0	0	0	-
CCCCn1c(SCC(=O)Nc2sc3c(c2C(N)=O)CCC3)nnc1-c1ccccc1	0	0	8.3	0	0	0	0
CCOc1ccccc1C(=O)NCC(=O)Nc1ncccc1C	0	0	12	0	0	0	0
COc1cc(C#Cc2c(-c3cncn3C)n(C)c3ccc(-c4cnc(N5CCOCC5)nc4)cc23)cc(OC)c1	0	0	0	0	0	0	-
CCC(=O)N1CCc2cc(S(=O)(=O)CCC(=O)Nc3cccc(F)c3)ccc21	0	0	8.9	0	0	0	0
O=c1c2ccccc2nc(SCc2cn3ccsc3n2)n1-c1ccccc1	0	0	6.1	0	0	0	0
COC(=O)c1ccc(Cn2nnc3c(=O)[nH]c(C4CCCN(S(=O)(=O)c5ccc(C)cc5)C4)nc32)cc1 (configuration not stated)	0	0	11	0	0	0	0
CCC(=O)Nc1c(OC(=O)CC)ccc2c(C)cc(=O)oc12	0	0	13	0	0	0	0
CC1(C)CN2C(=O)c3ccccc3C2(C)S1 (configuration not stated)	0	0	8.0	0	0	0	0
CC(C)Cn1c(N)c(/C=N/NC(=O)c2ccc(Cl)cc2)c(=O)n(C)c1=O	0	0	6.5	0	0	0	0
SMILES	MPTP block	UBC13 polyUb	MIN6 prolif-1	Apaf-1 inh	hiPSC survival	Granule exo inh	MIN6 prolif-2
CCOc1ccc(C(=O)NNC(=O)CNC(=O)c2ccc(C)s2)cc1OC	0	0	0	0	0	0	-
CCc1c(C)sc(NC(=O)c2cccs2)c1C(=O)OC(C)C	0	0	0	0	0	0	-
COc1cc(S(=O)(=O)NC2CCCCC2C)ccc1-n1cnnn1 (configuration not stated)	0	0	7.6	0	0	0	0
COC(=O)c1ccccc1NC(=O)c1cc(-c2ccc(C)cc2)on1	0	0	8.3	0	0	0	0
O=C(NC1CCCCCC1)C1CCN(S(=O)(=O)c2cccc3cccnc23)CC1	0	0	0	0	0	0	-
CCn1c(C)nc2cc(C(=O)N/N=C/c3ccc(OC)cc3)ccc21	0	0	7.8	0	0	0	0
O=C(CN1CCN(S(=O)(=O)/C=C/c2ccccc2)CC1)NCC(F)(F)F	0	0	0	0	0	0	-
C#CCN(C[C@H]1[C@H](OC(=O)Nc2c(C)noc2C)[C@H](OC(=O)Nc2c(C)noc2C)C[C@H]2C(=O)N(c3ccccc3)C(=O)[C@@H]12)S(=O)(=O)c1ccc(C)cc1	0	-	-	-	0	0	-
CCOC1=C2[C@@H](CN(S(=O)(=O)c3ccc(C)cc3)[C@H]2c2ccccc2F)[C@H]2C(=O)N(CC)C(=O)[C@H]2C1	0	-	-	-	0	0	-
Cn1cc(-c2csc(C(O)c3ccccc3)n2)cn1 (configuration not stated)	0	-	-	-	0	0	-
COc1ccc(OC)c(N2C(N)=NC(N)=NC23CCCC3)c1	0	0	5.7	0	0	0	0
COc1ccc(C2(C)NC(=O)N(Cc3cc(Cl)cc4c3OCOC4)C2=O)cc1OC (configuration not stated)	0	0	15	0	0	0	0
CC1CCC(NC(=O)C2CCN(c3c4c(nc5ncnn35)CCC4)CC2)CC1 (configuration not stated)	0	0	0	0	0	0	-
CCC(=O)Nc1ccc(NC(=S)NC(=O)c2cc3ccccc3o2)cc1	0	0	0.0	0	0	0	0
FC(F)(F)c1nc2nncn2c2c1CCCCC2	0	0	7.4	0	0	0	0
Cc1oc(-c2cccc(Cl)c2)nc1CN1CCCC(C(=O)NCc2ccco2)C1 (configuration not stated)	0	0	0	0	0	0	-
Cc1nccn1-c1ccc(NC(=O)[C@H]2O[C@@H](n3ccc(N)nc3=O)[C@H](O)[C@@H]2O)cc1	0	-	-	-	0	0	-
COc1cc2c(cc1OC)C1=C(C#N)CCC(=NC(=O)c3ccco3)N1CC2	0	0	9.8	0	0	0	0
CC(C)c1nc2oc3c(NCc4ccccn4)ncnc3c2c2c1COC(C)(C)C2	0	0	7.4	0	0	0	0
Cc1cc(-n2c(C)cc(C(=O)CSc3nncn3C(C)C)c2C)no1	0	0	0	0	0	0	-
CC(CO)NS(=O)(=O)c1cc(Cl)ccc1F (configuration not stated)	0	-	-	-	0	0	-
O=C(CNC(=O)c1ccccc1)NCCCSc1ccccc1	0	0	0	0	0	0	-
CCCn1c(=N)c(S(=O)(=O)c2ccc(F)cc2)cc2c(=O)n3ccccc3nc21	0	0	17	0	0	0	0
